Assay results gathered from unrelated publications.
Protocols differ between the studies behind these lines.
OPRM1: Mu-type opioid receptor (OPRM1, Homo sapiens, UniProt P35372)
GRK4: G protein-coupled receptor kinase 4 (GRK4, Homo sapiens, UniProt P32298)

CCN1/C(=C/C(C)=O)Sc2ccc(F)cc21 — inhibition (OPRM1; ligand displacement; radioligand; 10 µM): 0.11%
Cc1cc(S(=O)(=O)N[C@H]2CC[C@H](CN3CCN(c4ccc(C5CCC(=O)NC5=O)cc4F)CC3)CC2)ccc1Nc1ncc(C(F)(F)F)c(N2CCC[C@](C)(O)C2)n1 (stereo partly shown) — remaining binding (GRK4; binding; competition with immobilised ligand; 1 µM): 89%
C#Cc1cc(-c2cc(Nc3nc(N[C@@H](C)c4ccc(F)cn4)ncc3Cl)n[nH]2)ccc1C=O — inhibition (cGMP-dependent protein kinase 1 (PRKG1, Homo sapiens, UniProt Q13976); enzyme activity; inhibitor; 0.2 µM): 3.89%
Cc1cc(O)c(-c2ccc([C@@H](C)CN(C)C)cc2)c2c1[nH]c(=O)c1sccc12 — inhibition (SRSF protein kinase 1 (SRPK1, Homo sapiens, UniProt Q96SB4); enzyme activity; inhibitor; 0.1 µM): 1.88%
COc1ccc2oc(-c3ccc4nc(N)oc4c3)c/c(=N\c3ccccc3NC(=O)CCN)c2c1 — remaining binding (Protein kinase C alpha type (PRKCA, Homo sapiens, UniProt P17252); binding; 1 µM): 100%
C[C@]1(O)CCCN(c2nc(Nc3ccc(S(=O)(=O)N[C@H]4CC[C@H](CN5CCN(c6ccc(C7CCC(=O)NC7=O)cc6F)CC5)CC4)cc3Cl)ncc2C(F)(F)F)C1 (stereo partly shown) — remaining binding (GRK4; binding; competition with immobilised ligand; 1 µM): 93%
C1=C/COCc2cc(ccc2OCCN2CCCC2)Nc2nccc(n2)-c2cccc(c2)COC/1 — remaining binding (eIF-2-alpha kinase GCN2 (EIF2AK4, Homo sapiens, UniProt Q9P2K8, S808G); binding; 0.1 µM): 9.6%
CCCCC(=O)Nc1ccc(-c2ccc3ncn(CCC)c(=O)c3c2)cn1 — remaining binding (Ephrin type-A receptor 6 (EPHA6, Homo sapiens, UniProt Q9UF33); binding; competition with immobilised ligand; 0.5 µM): 100%
Cc1cc(F)cc2c(CCC(=O)N[C@@H]3C(=O)NC[C@H]3O)c(-c3ccc(F)cc3)[nH]c12 — inhibition (OPRM1; cell-free assay; 10 µM): 5%
NC/C(=C\F)COc1cccc(Cn2c(=S)[nH]c(=O)c3[nH]cnc32)c1 — inhibition (OPRM1; ligand displacement; radioligand; 10 µM): < 50%
